From PubChem BioAssay
This is a sample that favours compounds with a hit; in the whole collection about 2.3% have one here.
TRPC4 block: TRPC4 (mouse) channel inhibition. Q9QUQ5. B-score at 10 µM. 300,000 compounds, 0.39% hits. HEK293 TRPC4beta/mu-opioid, DAMGO-evoked Fluo4 calcium flux; active compounds read low;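 active means B-score over 3 SD under the library average, no early fluorescence shift, positive overall ratio signal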
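Assay system: HEK293 cells with stable TRPC4beta plus mu-opioid receptor expression; Probe or stimulus: DAMGO in two steps, submaximal then maximal; Dosing: single-point compound dosing; Measured by: Fluo4 calcium-dye fluorescence, kinetic read; Read-out basis: B score from integrated Fluo4 fluorescence ratio.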
TRPC4 PAM: allosteric potentiators of mouse TRPC4 channel. Q9QUQ5. HEK293 TRPC4beta/mu-opioid, DAMGO EC20, Fluo-4 Ca2+ flux; active compounds read high. B-score at 10 µM. 310,000 compounds, 0.42% hits;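 active means B-score of calcium response area above 5 SD of library B-scores, with initial fluorescence ratio within 5 SD of library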;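 further: B-score of integrated fluorescence ratio over time as area under calcium response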
TRPC6 inh: blocks the mouse TRPC6 cation channel. Q61143. B-score at 10 µM. HEK293-TRPC6, membrane potential dye, ACh-evoked depolarization; active compounds read low. 310,000 compounds, 1.1% hits;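 active means B-score under library mean minus 3 SD, initial fluorescence not abnormally high, positive integrated signal ratio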;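 further: B-score derived from integrated fluorescence ratio over the kinetic read; more negative B-score means stronger inhibition of depolarization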
Target sequence (Q61143 whole entry, looked up): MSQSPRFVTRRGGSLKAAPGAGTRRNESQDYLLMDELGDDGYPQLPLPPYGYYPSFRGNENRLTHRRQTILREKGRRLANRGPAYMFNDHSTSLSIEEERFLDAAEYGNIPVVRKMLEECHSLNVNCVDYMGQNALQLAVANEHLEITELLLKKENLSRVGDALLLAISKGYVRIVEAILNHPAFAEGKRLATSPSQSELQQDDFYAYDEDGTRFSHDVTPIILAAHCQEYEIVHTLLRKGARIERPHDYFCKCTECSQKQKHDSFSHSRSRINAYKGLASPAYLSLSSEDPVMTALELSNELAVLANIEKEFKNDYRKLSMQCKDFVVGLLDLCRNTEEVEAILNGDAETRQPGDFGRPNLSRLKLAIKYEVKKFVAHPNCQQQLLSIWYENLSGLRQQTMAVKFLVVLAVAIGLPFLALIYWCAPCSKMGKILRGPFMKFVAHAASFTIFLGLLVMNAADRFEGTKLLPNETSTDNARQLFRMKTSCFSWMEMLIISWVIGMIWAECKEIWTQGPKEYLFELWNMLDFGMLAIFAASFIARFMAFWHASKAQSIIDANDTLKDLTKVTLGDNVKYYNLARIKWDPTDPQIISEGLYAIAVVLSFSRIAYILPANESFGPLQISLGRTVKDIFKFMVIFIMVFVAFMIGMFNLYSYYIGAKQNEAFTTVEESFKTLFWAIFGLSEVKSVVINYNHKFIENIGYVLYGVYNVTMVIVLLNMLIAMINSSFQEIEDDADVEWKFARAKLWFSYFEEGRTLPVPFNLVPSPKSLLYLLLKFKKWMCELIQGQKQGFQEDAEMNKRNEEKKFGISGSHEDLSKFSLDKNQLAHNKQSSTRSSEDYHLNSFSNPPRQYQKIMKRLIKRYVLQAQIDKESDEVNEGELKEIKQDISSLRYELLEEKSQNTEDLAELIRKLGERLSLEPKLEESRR
TRPC4 agonist: opens the mouse TRPC4 cation channel | B-score at 10 µM | 310,000 compounds, 0.49% hits | HEK293 TRPC4beta/mu-opioid, Fluo4 calcium fluorescence; active compounds read high;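 active means B-score above 5 SD of library B-scores, and initial fluorescence ratio not above library mean plus 5 SD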;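 further: positive B-score marks a calcium rise read as TRPC4 activation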
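System – HEK293 cells stably co-expressing mouse TRPC4beta and mu-opioid receptor · Signal – Fluo4 calcium-sensitive dye fluorescence, kinetic, 1 Hz baseline · Benchmarks – buffer (low) and maximal DAMGO (high) · Read-out – B score of integrated fluorescence ratio per well · Incubation – dye loading 45 min room temperature, 110 s kinetic read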
TRPC6 act: mouse TRPC6 channel activation | HEK293-TRPC6 membrane potential dye fluorescence; active compounds read high | B-score at 10 µM | 310,000 compounds, 0.13% hits;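 active means B-score of the integrated fluorescence ratio above library mean plus 3 SD, and starting fluorescence ratio within library mean plus 5 SD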;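 further: higher score means more depolarization so channel activation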
TRPC4 spec 2: second selectivity test of TRPC6 inhibitors: effect on mouse TRPC4. AID 2776. HEK293 TRPC4/MOR, membrane potential dye fluorescence; channel activated by saturating DAMGO dose. inhibition, % at 10 µM. 920 compounds, 42% hits. shares compounds with TRPC6 inh;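 active means compounds whose fluorescence signal differed from control wells by over 3 SD, either direction, in both duplicate plates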
TRPC4 spec: selectivity of TRPC6 inhibitors: effect on mouse TRPC4; shares compounds with TRPC6 inh; HEK293 TRPC4/mu-opioid, membrane potential fluorescence; activity change, negative = inhibition, % at 10 µM; 920 compounds, 61% hits;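 active means rise or fall in signal beyond 3 SD of buffer-only wells in both replicate plates, either sign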;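 further: integrated kinetic ratio of fluorescence range over baseline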
HEK293 MPD ctr 2-1: second counter-screen for TRPC6 inhibitors: parental HEK293 cells; shares compounds with TRPC6 inh; parental HEK293 membrane potential dye fluorescence; maximal acetylcholine challenge after compound addition; signal change vs control, % at 10 µM; 920 compounds, 31% hits; AID 2779;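 active means membrane potential signal moving either way by over 3 SD of the maximum-effect control, in both duplicate plates, meaning non-specific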
HEK293 MPD ctr-1: parental HEK293 nonspecific activity of TRPC6 inhibitors; shares compounds with TRPC6 inh; parental HEK293 membrane potential dye fluorescence; membrane potential signal change, % at 10 µM; 920 compounds, 60% hits; AID 2780;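 active means membrane potential signal shifting up or down by more than 3 SD of buffer-only wells, on both duplicate plates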
HEK293 MPD ctr-2: parental HEK293 nonspecific activity of TRPC6 modulators; shares compounds with TRPC6 inh; membrane potential dye fluorescence; membrane potential signal change, % at 10 µM; 2,400 compounds, 51% hits; AID 488924;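 active means membrane potential signal moves up or down beyond 5 SD from buffer-only wells, on both duplicate plates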
HEK293 MPD ctr 2-2: second check of TRPC6 modulator effects in parental HEK293 cells; shares compounds with TRPC6 inh; membrane potential dye fluorescence; after compound, maximal acetylcholine stimulation; inhibition, % at 10 µM; 2,400 compounds, 14% hits;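 active means membrane potential signal drops by more than 5 SD from the mean control signal, in both duplicate plates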;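 further: plate controls were acetylcholine ECmax control wells for no effect and buffer only wells for full effect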
TRPC4 ctr mod: mouse TRPC4 off-target activity of TRPC6 modulators. shares compounds with TRPC6 inh. percent change from control (negative = decrease, positive = increase), % at 10 µM. HEK293 TRPC4/mu-opioid, membrane potential fluorescence. 2,400 compounds, 69% hits. AID 488927;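 active means membrane potential signal moved up or down beyond 5 SD of buffer control wells, in both duplicate plates, actives on both sides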;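 further: plate controls were assay buffer wells for no effect and DAMGO maximal-effect wells for full effect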
TRPC4/MOR inh 2: second check of whether TRPC6 modulators also affect mouse TRPC4; shares compounds with TRPC6 inh; HEK293 TRPC4/mu-opioid, membrane potential dye fluorescence; stimulated with maximal-effect DAMGO; inhibition, % at 10 µM; 2,400 compounds, 55% hits; AID 488928;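 active means drop in membrane potential signal beyond 5 SD of the control wells in both duplicate plates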;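 further: TRPC4 counter screen for TRPC6 hits run under conditions tuned for TRPC6 not TRPC4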
TRPC6 block conf: confirmation of mouse TRPC6 inhibitors. shares compounds with TRPC6 inh. HEK293-TRPC6, membrane potential dye, ACh-evoked depolarization. inhibition, % at 10 µM. 3,300 compounds, 43% hits;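 active means fluorescence ratio falls more than 5 SD below the full-stimulation control mean, in both duplicate runs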;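 further: integrated fluorescence ratio of peak minus minimum over baseline after agonist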
TRPC6 act confirm: mouse TRPC6 activator confirmation | HEK293-TRPC6 membrane potential dye fluorescence, FDSS | 2,800 compounds, 11% hits | activation, % at 10 µM | shares compounds with TRPC6 inh;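 active means ratio signal rise beyond 5 SD above unstimulated control wells' mean, seen in both duplicate runs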;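 further: plate controls were buffer EC0 wells for no effect and acetylcholine ECmax response for full effect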
Numbers without * were called inactive; i = inactive; · = no result shown.

SMILES	TRPC4 block	TRPC4 PAM	TRPC6 inh	TRPC4 agonist	TRPC6 act	HEK293 MPD ctr-2	HEK293 MPD ctr 2-2	TRPC4 ctr mod	TRPC4/MOR inh 2	TRPC6 block conf	TRPC6 act confirm	others
COc1cccc(CN2CCN(C(=O)c3cccc4ccccc34)CC2)c1	i	i	i	i	12*	i	i	10%*	i	i	33%*
COc1ccc(CNC(=O)CNC(=O)c2cccs2)c(OC)c1	i	i	i	i	i	·	·	·	·	·	·
Cc1ccccc1-c1nc(-c2ccc(NC(=O)c3cccs3)cc2)no1	i	i	-7.1*	i	i	·	·	·	·	i	i	TRPC4 spec 2=i;TRPC4 spec=i;HEK293 MPD ctr 2-1=i;HEK293 MPD ctr-1=i
Cc1cccn2c(=O)c3cc(C(=O)NCC4CCCO4)c(=N)n(CC4CCCO4)c3nc12 (stereo not given)	i	i	i	i	i	·	·	·	·	·	·
CC(C)Oc1ccc(C(=O)Nc2ccc(N3CCCCC3)cc2)cc1	i	i	-5.9*	i	i	i	i	i	i	i	i
Cc1cc(C)n(-c2nnc(C)n2/N=C/c2ccccc2OCc2ccccc2Cl)n1	i	i	i	i	13*	474%*	i	85%*	i	i	116%*
COc1ccc2nc(C)cc(N3CCC(C(N)=O)CC3)c2c1	i	i	-9.1*	i	i	-356%*	94%*	-60%*	62%*	72%*	i
O=C(Nc1ccc2nc3n(c(=O)c2c1)CCCCC3)C(=O)N1CCN(c2ccccc2F)CC1	i	i	i	i	i	·	·	·	·	·	·
CCN(CC)CCCNC(=O)c1cc2nc3c(c(C(F)(F)F)n2n1)CCc1ccccc1-3	i	i	-6.7*	i	i	·	·	·	·	i	i	TRPC4 spec 2=65%*;TRPC4 spec=i;HEK293 MPD ctr 2-1=i;HEK293 MPD ctr-1=0.8%*
N#C/C(=C\Nc1ccccc1O)c1nc2ccccc2o1	i	i	i	i	i	·	·	·	·	·	·
Cc1ccc(OCC(=O)NC2CCSc3ccccc32)cc1 (stereo not given)	i	i	i	i	i	·	·	·	·	·	·
CC(C)Nc1ccc(Nc2ccnc3cc4ccccc4cc23)cc1	i	i	-6.2*	i	i	i	i	i	54%*	i	i
N#C/C(=C\c1c(N2CCCCC2)nc2ccccn2c1=O)S(=O)(=O)c1ccccc1	i	i	-5.3*	i	i	i	i	-14%*	48%*	i	i
COc1cc(/C=C2/C(=O)N(c3cccc(Br)c3)N=C2C)cc(OC)c1O	i	i	-5.4*	i	i	i	i	-26%*	72%*	53%*	i
CCN(CC)CCCNc1nc2cc(OC)c(OC)cc2c2nc(-c3ccccc3)nn12	i	i	i	i	i	·	·	·	·	·	·
CCOc1cc(C(=O)NCc2ccc3c(c2)OCO3)cc(OCC)c1OCC	i	i	i	i	i	·	·	·	·	·	·
COc1ccc(C(=O)Nc2cc([N+](=O)[O-])ccc2N2CCN(C)CC2)cc1	i	i	-17*	i	i	-386%*	111%*	-60%*	82%*	86%*	i
CCOC(=O)CC1C(=O)NCCN1c1nc2ccc(C)cn2c(=O)c1/C=C1\SC(=S)N(C(C)CC)C1=O (stereo not given)	i	i	i	62*	61*	·	·	·	·	·	·
Cc1nnc(Nc2ccccn2)c2ccccc12	i	i	-5.7*	i	i	-219%*	58%*	-36%*	46%*	63%*	i
CCC1CCCCN1C(=O)CCNS(=O)(=O)c1ccc2c(c1)oc(=O)n2C (stereo not given)	i	i	i	i	i	·	·	·	·	·	·
COc1cc(/C=N/N2CCCCC2)cc([N+](=O)[O-])c1O	i	i	i	i	i	·	·	·	·	·	·
COc1c2ccoc2nc2c(OC)c(O)ccc12	i	i	i	i	i	·	·	·	·	·	·
C=CCN(CC=C)C(=O)C1CCN(S(=O)(=O)c2ccc(N3CCCC3=O)cc2)CC1	i	i	i	i	i	·	·	·	·	·	·
Fc1ccc2[nH]c3c(c2c1)CN(C(=S)NCc1ccccc1)CC3	i	i	-12*	i	i	·	·	·	·	127%*	·	TRPC4 spec 2=i;TRPC4 spec=-13%*;HEK293 MPD ctr 2-1=i;HEK293 MPD ctr-1=i
COc1ccc(C2NC(=O)NC(O)(C(F)(F)F)C2C(=O)c2ccccc2)cc1OC (stereo not given)	i	i	i	i	i	·	·	·	·	·	·
CCOC(=O)C1(CCOc2ccccc2)CCN(Cc2ccc(O)c(Cl)c2)CC1	i	i	i	i	i	·	·	·	·	·	·
COc1ccc(-c2cn(-c3ccc(SC(F)F)cc3)c3[n+]2CCC3)cc1OC	i	i	-6.3*	i	i	-137%*	128%*	-20%*	38%*	64%*	i
N=C1CCCN1CC(=O)c1ccc(Cl)cc1	i	i	-5.1*	i	i	i	i	i	i	i	i
Oc1ccc(N=Nc2ccc(Br)cc2)c(O)c1	i	i	-5.3*	i	i	i	i	i	i	i	i
O=C(Cn1nc(-c2ccc3c(c2)OCCO3)ccc1=O)Nc1cccc(NC(=O)c2ccccn2)c1	i	i	i	i	i	·	·	·	·	·	·
